SR-BI DiI-HDL act: activators of SR-BI mediated HDL lipid uptake; CHO ldlA[mSR-BI] cells, DiI-HDL uptake fluorescence, 3 h; 100 = double the neutral-control signal; activation, % at 12.5 µM; hit rate 0.096% among 320,000;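 active means mean replicate activation of at least 60% and every replicate at or above 60%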;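 further: 0% = median plate neutral-control signal and 100% = twice that signal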
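Test system: SR-BI-overexpressing, LDLR-lacking CHO cells. Measured by: DiI fluorescence, bottom read. Medium: Ham's F12 with 0.5% BSA, HEPES 25 mM, pH 7.4. Timing: 3 h uptake period with compound, 37 °C.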
ARNT-TACC3 inh: disrupts binding between human ARNT and TACC3; Q9Y6A5; AlphaScreen His-ARNT PAS-B/GST-TACC3 binding, luminescence; TACC3 fragment carries E629A point mutation; inhibition, % at 9.99 µM; hit rate 0.66% among 390,000; AID 623870;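 active means mean inhibition of replicates at least 50% and at least half of replicates each reaching 50%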;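 further: 0% = complete ARNT plus TACC3 wells and 100% = ARNT alone without TACC3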
Xi reactivation: reactivates the inactive X chromosome in mouse fibroblasts; XiGFP mouse fibroblasts, % GFP-positive cells imaging, 3 d; cells co-treated with 5-aza-dC sensitizer; scaled so ellipticine positive control = 100%; activation, % at 7.58 µM; hit rate 0.055% among 360,000; AID 743238;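 active means mean normalized replicate activation at least 10% and every replicate at or above 10%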;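 further: 0% = median of on-plate neutral control wells and 100% = ellipticine 6 µM median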
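assay system = SV40-immortalized XiGFP fibroblast cells, line 68-5-11 | buffer or medium = DMEM plus 5-aza-dC sensitizer | doses = single-point pinned compound dosing | times = 3-day compound exposure, then 15 min fixation at room temperature | benchmarks = positive control ellipticine, 6 µM final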
NSD2 HMT inh: NSD2 (human) methyltransferase inhibition; O96028; NSD2 peptide methylation, AlphaScreen, 120 min; inhibition, % at 12.5 µM; hit rate 0.54% among 310,000; in the data active means inhibition above about 50%
HGIII-sPLA2 inh: Inhibits HGIII-sPLA2 liposome hydrolysis, primary screen. Q9NZ20. QFRET BODIPY PC-A2 liposome hydrolysis, fluorescence. inhibition, % at 12.2 µM. hit rate 0.56% among 370,000;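 active means inhibition above mean plus 3 SD of compounds lying within the high and low control bounds, cut at about 19% in these data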;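 further: 0% = median of test compound wells and 100% = no enzyme DMSO wells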
Target sequence (Q9NZ20 whole entry, looked up): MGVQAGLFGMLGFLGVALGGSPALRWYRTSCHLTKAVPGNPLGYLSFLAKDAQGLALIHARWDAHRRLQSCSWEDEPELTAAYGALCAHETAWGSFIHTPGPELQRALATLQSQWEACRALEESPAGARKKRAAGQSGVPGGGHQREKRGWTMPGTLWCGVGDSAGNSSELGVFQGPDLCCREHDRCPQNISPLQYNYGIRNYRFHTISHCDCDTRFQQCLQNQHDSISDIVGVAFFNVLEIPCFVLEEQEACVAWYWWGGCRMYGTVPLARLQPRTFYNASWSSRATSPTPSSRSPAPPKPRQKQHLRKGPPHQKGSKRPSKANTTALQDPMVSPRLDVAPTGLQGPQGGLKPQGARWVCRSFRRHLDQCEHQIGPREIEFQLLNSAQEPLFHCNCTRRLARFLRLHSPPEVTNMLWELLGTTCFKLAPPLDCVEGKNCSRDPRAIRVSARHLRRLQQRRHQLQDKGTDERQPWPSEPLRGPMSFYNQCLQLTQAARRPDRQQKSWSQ
SR-BI HDL uptake: blocks mouse SR-BI lipid uptake from DiI-HDL. Q61009. ldlA[mSR-BI] CHO cells, DiI-HDL uptake fluorescence, 3 h. inhibition, % at 12.5 µM. hit rate 0.96% among 320,000. AID 488896;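 active means mean replicate inhibition of at least 70% and a set share of replicates each scoring 70 or more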;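 further: 0% = median of neutral control wells and 100% = median of positive control wells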
AlphaScreen art: AlphaScreen assay artifact in NSD2 counter-screen | shares compounds with NSD2 HMT inh | AC35, µM (doses to about 10 µM), without a hit: at the highest dose activity change, negative = signal loss | AlphaScreen artifact counterscreen, preloaded methylated H4 peptide | hit rate 9.4% among 1,500; call rule not given here
The depositor's hits bear a star; nt = no result given. An excerpt weighted towards active compounds, which were near 2% of everything screened.

SMILES | SR-BI DiI-HDL act | ARNT-TACC3 inh | Xi reactivation | NSD2 HMT inh | HGIII-sPLA2 inh | SR-BI HDL uptake | AlphaScreen art
COc1ccc(C(=O)N[C@H](C(=O)NCc2ccc(C)cc2)C(C)C)cc1 | nt | 1.5 | 0.0 | 75.3* | -1.2 | nt | -3.0%
Nc1ccc2c(O)cc(S(=O)(=O)O)cc2c1 | -3.6 | 33.0 | 0.3 | 80.2* | -10.5 | 3.6 | -20.8%
CC(C)NCC(=O)NC12CC3CC(CC(C3)C1)C2 | 6.5 | 1.3 | nt | 5.0 | -3.6 | -6.5 | nt
CCN1CCc2c(sc(NC(=O)Cc3ccccc3)c2C(N)=O)C1 | 16.0 | -7.7 | 0.1 | nt | 10.1 | -16.0 | nt
COc1cc(C(=O)Oc2cccc(/C=N/NC(=O)c3cccnc3)c2)cc(OC)c1OC | -34.3 | nt | 0.1 | 97.9* | 0.1 | 34.3 | -1.1%
COc1cccc2c1-c1c(O)cccc1C2=O | 11.3 | 9.0 | 0.0 | -3.1 | 2.6 | -11.3 | nt
O=C(O)c1ccc2cccnc2c1O | nt | 26.8 | -0.1 | 60.7* | 0.4 | nt | -4.7%
O=[N+]([O-])c1ccccc1C1Nc2cccc3cccc(c23)N1 | -14.5 | 4.4 | nt | 6.0 | 1.4 | 14.5 | nt
CC(=O)N(C)C[C@@H]1Oc2ncc(-c3ccc(C#N)cc3)cc2C(=O)N([C@@H](C)CO)C[C@H]1C | nt | -10.7 | -0.9 | nt | nt | nt | nt
Cc1cccc2nc(-c3ccco3)c(Nc3ccccc3)n12 | nt | -1.7 | -0.3 | 1.1 | -0.7 | nt | nt
O=C1CCCC(O)=C1N=Nc1cccc(C(=O)O)c1 | 14.2 | 15.2 | 0.1 | 69.0* | -2.8 | -14.2 | -1.9%
COC1=C(C)C(=O)C2=C(C1=O)C1C3CC4=C(C(=O)C(OC)=C(C)C4=O)C(CNC(=O)C(C)=O)N3C(C#N)C(C2)N1C (configuration not stated) | -17.4 | -1.7 | 4.8 | 74.9* | -7.5 | 17.4 | -3.3%
COc1cc(NC(=O)c2cccs2)c(C(=O)OCC(=O)NCc2ccccc2)cc1OC | -1.9 | -6.7 | nt | -0.9 | -5.1 | 1.9 | nt
O=S(=O)(O)c1cc(O)c2cc(Nc3ccccc3)ccc2c1 | 19.1 | 19.5 | 0.6 | 104.5* | 5.6 | -19.1 | 6.4µM*
CCCCCCCC1=NN(c2ccc(S(=O)(=O)O)cc2)C(=O)C1N=O (configuration not stated) | nt | nt | -0.1 | 2.4 | -42.0 | nt | nt
Cc1cccc(C(=O)Nc2cccc(-c3cnc4ccccc4n3)c2)c1 | -13.1 | -2.1 | nt | 56.9* | 8.4 | 13.1 | -2.3%
CCNC1=C(Cl)C(=O)c2ccccc2C1=O | 24.7 | 14.6 | nt | 30.0 | 8.3 | -1.3 | nt
CN(C)C(=O)C[C@@H]1C=C[C@H](NC(=O)NC2CCCC2)[C@@H](CO)O1 | nt | -4.0 | -0.6 | nt | nt | nt | nt
CN1CCc2c(n(CC(O)CNCc3ccccc3)c3ccccc23)C1=O (configuration not stated) | 22.7 | 0.2 | 0.1 | 5.1 | -1.6 | -22.7 | nt
CCOc1ccccc1N1CCN(C/C=C/c2ccc(N(C)C)cc2)CC1 | -7.2 | nt | nt | 68.9* | 9.3 | 7.2 | 9.17µM*
Cc1cc2nnc(SCc3ccccc3)n2c(N)n1 | 16.6 | -10.9 | nt | -2.7 | -3.2 | -16.6 | nt
CCN(CC)CCNC(=O)c1cc2cc(Br)ccc2s1 | 10.6 | 3.5 | 0.0 | 56.4* | -2.5 | -10.6 | -4.2%
COc1ccccc1/C=C1/C(=O)N(c2ccccc2)N=C1C | -18.1 | -3.7 | 0.0 | 5.2 | 9.8 | 18.1 | nt
Cc1c(CN(C)C)c2c(n1Cc1ccccc1)C(=O)c1ccccc1-2 | 11.2 | 14.7 | nt | 92.7* | -0.1 | -11.2 | 5.73µM*
Cc1ccc(S(=O)(=O)/N=C2\C=C(NS(=O)(=O)c3ccccc3)C(=O)c3ccccc32)cc1 | 3.2 | 19.8 | 0.5 | 105.2* | -8.4 | -3.2 | 9.94µM*
COc1ccc(CCC(=O)NCCOc2ccccc2Cl)cc1 | -7.2 | -3.7 | 0.3 | 123.8* | -6.2 | 7.2 | -1.8%

Screens deposited in PubChem BioAssay by several laboratories.
